According to ChEMBL document CHEMBL4325900, “Antibacterial activity evaluation of synthetic novel pleuromutilin derivatives in vitro and in experimental infection mice” (2019):
Converted amounts (≈) assume the structure as drawn.

Tests used:
Staphylococcus aureus [1] = test: Antibacterial activity against methicillin-sensitive Staphylococcus aureus after 24 hrs by NCCLS method; type: functional
In short: (§1)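 Broth microdilution in Mueller-Hinton broth. Stocks at 1280 µg/mL in aqueous 10-20% DMSO were diluted to 128 µg/mL, then serially 2-fold diluted giving final concentrations of 64 down to 0.125 µg/mL. Overnight MHB cultures were diluted to 10^6~10^7 CFU/mL, and 100 µL was added per well. Plates ran 24 h at 37°C. MIC was read from OD against an MHB blank, in triplicate.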

Staphylococcus aureus [2] = test: Antibacterial activity against methicillin-resistant Staphylococcus aureus after 24 hrs by NCCLS method; type: functional
In short: (§2)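 Broth microdilution in Mueller-Hinton broth. Stocks at 1280 µg/mL in aqueous 10-20% DMSO, diluted to 128 µg/mL, then 2-fold serially to final 64 down to 0.125 µg/mL. Overnight MHB cultures diluted to 10^6~10^7 CFU/mL and added 1:1 to compound. Incubated 24 h at 37°C. MIC read from OD against MHB blank. Three parallels per concentration.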

[3] = tested on: Staphylococcus epidermidis; test: Antibacterial activity against methicillin-sensitive Staphylococcus epidermidis after 24 hrs by NCCLS method; type: functional; in short: as §2
[4] = tested on: Staphylococcus epidermidis; test: Antibacterial activity against methicillin-resistant Staphylococcus epidermidis after 24 hrs by NCCLS method; type: functional; in short: as §2
Enterococcus faecium = test: Antibacterial activity against Enterococcus faecium after 24 hrs by NCCLS method; type: functional; in short: as §1
Enterococcus faecalis = test: Antibacterial activity against Enterococcus faecalis after 24 hrs by NCCLS method; type: functional; in short: as §1
Escherichia coli = test: Antibacterial activity against Escherichia coli ATCC 11775 after 24 hrs by NCCLS method; type: functional; conditions: DSM 30083 = JCM 1649 = ATCC 11775, 24 h; in short: as §1
Pasteurella multocida = test: Antibacterial activity against Pasteurella multocida after 24 hrs by NCCLS method; type: functional; in short: as §1
Staphylococcus aureus [5] = test: Bactericidal activity against exponential phase of methicillin-resistant Staphylococcus aureus after 1 to 4 hrs by time kill kinetics assay; type: functional, organism-based
In short: (§3)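 Exponential-phase S. aureus (4 h at 37°C, 120 rpm) diluted to ~2×10^7 CFU/mL in MHB and mixed 1:1 with MHB containing twice the desired compound concentration. Shaken at 37°C, 120 rpm. Samples at 1, 2, 3 and 4 h washed with PBS, diluted, spot-plated on MH agar, counted after ~18 h at 37°C as log10 CFU/mL. Triplicate, mean±s.d.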

Staphylococcus aureus [6] = test: Bactericidal activity against exponential phase of methicillin-resistant Staphylococcus aureus assessed as time required for complete bacterial killing at 8 times MIC by time kill kinetics assay; type: functional; in short: as §3
Staphylococcus aureus [7] = test: Bactericidal activity against exponential phase of methicillin-resistant Staphylococcus aureus assessed as time required for complete bacterial killing at 4 times MIC by time kill kinetics assay; type: functional; in short: as §3
Staphylococcus aureus [8] = test: Antibacterial activity against methicillin-resistant Staphylococcus aureus clinical isolates infected in ip dosed mouse assessed as reduction in bacterial infection administered 1 hr after infection and measured after 7 days; type: functional
In short: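 Kunming mice, half male and half female, 19-23 g, 10 per group. Infected i.p. with 0.5 mL clinical MRSA isolate suspension (~10^7 CFU/mL). Single i.p. dose 1 h post-infection, five dose levels between 7.0 and 50.0 mg/kg depending on compound. Vehicle was DMSO:Tween-80:water 1:1:8, or water for valnemulin. ED50 by Probit analysis from survival after 7 days; 95% confidence ranges.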

Staphylococcus aureus [9] = test: Antibacterial activity against methicillin-resistant Staphylococcus aureus infected in Kunming mouse assessed as mouse survival at 40 mg/kg, ig qd treated for 3 consecutive days and measured during compound treatment relative to control; type: functional; conditions: po
In short: (§4)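 Female Kunming mice, 22±2 g, made neutropenic with cyclophosphamide i.p., 150 mg/kg 4 days and 100 mg/kg 1 day before infection. Infected i.p. with 0.5 mL suspension of clinical MRSA isolate. Intragastric dosing at 20 or 40 mg/kg/d, starting 1 h post-infection, once daily for 3 consecutive days. Survival monitored.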

Staphylococcus aureus [10] = test: Antibacterial activity against methicillin-resistant Staphylococcus aureus infected in Kunming mouse assessed as mouse survival at 40 mg/kg, ig qd treated for 3 consecutive days and measured at day 5 relative to control; type: functional; conditions: po, 120 h; in short: as §4
Staphylococcus aureus [11] = test: Antibacterial activity against methicillin-resistant Staphylococcus aureus infected in Kunming mouse assessed as mouse survival at 40 mg/kg, ig qd treated for 3 consecutive days and measured at day 6 relative to control; type: functional; conditions: po, 144 h; in short: as §4
Staphylococcus aureus [12] = test: Antibacterial activity against methicillin-resistant Staphylococcus aureus infected in Kunming mouse assessed as mouse survival at 20 mg/kg, ig qd treated for 3 consecutive days and measured up to 10 days relative to control; type: functional; conditions: po, 240 h; in short: as §4

Question: How did the MIC (Staphylococcus aureus [1]) turn out when `C=C[C@]1(C)C[C@@H](OC(=O)CSc2nc(NC(=O)CN3CCC(c4ccccc4)CC3)c3cc[nH]c3n2)[C@]2(C)[C@H](C)CC[C@]3(CCC(=O)[C@H]32)[C@@H](C)[C@@H]1O` was run?
Answer: 0.25 µg/mL (≈ 0.343 µM)

Question: And the MIC (Staphylococcus aureus [2])?
Answer: 0.25 µg/mL (≈ 0.343 µM)

Question: What about the MIC [3] of the same molecule?
Answer: 0.25 µg/mL (≈ 0.343 µM)

Question: And the MIC [4]?
Answer: 0.25 µg/mL (≈ 0.343 µM)

Question: Which MIC (Staphylococcus aureus [1]) does the source give for `C=C[C@]1(C)C[C@@H](OC(=O)CSc2nc(N)c3cc[nH]c3n2)[C@]2(C)[C@H](C)CC[C@]3(CCC(=O)[C@H]32)[C@@H](C)[C@@H]1O` here?
Answer: 1 µg/mL (≈ 1.9 µM)

Question: And the MIC (Staphylococcus aureus [2])?
Answer: 1 µg/mL (≈ 1.9 µM)

Question: And the MIC [3]?
Answer: 1 µg/mL (≈ 1.9 µM)

Question: And the MIC [4]?
Answer: 2 µg/mL (≈ 3.8 µM)

Question: And the MIC (Enterococcus faecium)?
Answer: 1 µg/mL (≈ 1.9 µM)

Question: And the MIC (Enterococcus faecalis)?
Answer: 64 µg/mL (≈ 122 µM)

Question: And the MIC (Escherichia coli)?
Answer: > 64 µg/mL

Question: What about the MIC (Pasteurella multocida) of the same molecule?
Answer: 64 µg/mL (≈ 122 µM)

Question: What does the source list for `C=C[C@]1(C)C[C@@H](OC(=O)CSc2nc(NC(=O)CNC3CC3)c3cc[nH]c3n2)[C@]2(C)[C@H](C)CC[C@]3(CCC(=O)[C@H]32)[C@@H](C)[C@@H]1O`?
Answer: MIC (Staphylococcus aureus [1]): 0.125 µg/mL (≈ 0.2 µM); MIC (Staphylococcus aureus [2]): 0.25 µg/mL (≈ 0.401 µM); MIC [3]: 0.125 µg/mL (≈ 0.2 µM); MIC [4]: 0.25 µg/mL (≈ 0.401 µM); MIC (Enterococcus faecium): 0.25 µg/mL (≈ 0.401 µM); MIC (Enterococcus faecalis): 64 µg/mL (≈ 103 µM); MIC (Escherichia coli): > 64 µg/mL; MIC (Pasteurella multocida): 32 µg/mL (≈ 51.3 µM)

Question: `C=C[C@]1(C)C[C@@H](OC(=O)CSc2nc(NC(=O)CN3CCCC3)c3cc[nH]c3n2)[C@]2(C)[C@H](C)CC[C@]3(CCC(=O)[C@H]32)[C@@H](C)[C@@H]1O` was tested. Which MIC (Staphylococcus aureus [1]) did it give?
Answer: 0.0625 µg/mL (≈ 0.098 µM)

Question: And the MIC (Staphylococcus aureus [2])?
Answer: 0.0625 µg/mL (≈ 0.098 µM)

Question: What about the MIC [3] of the same molecule?
Answer: 0.0625 µg/mL (≈ 0.098 µM)

Question: And the MIC [4]?
Answer: 0.0625 µg/mL (≈ 0.098 µM)

Question: And the MIC (Enterococcus faecium)?
Answer: 0.0625 µg/mL (≈ 0.098 µM)

Question: What about the MIC (Enterococcus faecalis) of the same molecule?
Answer: 64 µg/mL (≈ 100 µM)

Question: What about the MIC (Escherichia coli) of the same molecule?
Answer: 32 µg/mL (≈ 50.2 µM)

Question: What about the MIC (Pasteurella multocida) of the same molecule?
Answer: 16 µg/mL (≈ 25.1 µM)

Question: What about the Activity (Staphylococcus aureus [5]) of the same molecule?
Answer: Dose-dependent effect

Question: What about the Time (Staphylococcus aureus [6]) of the same molecule?
Answer: 2 h

Question: What about the Time (Staphylococcus aureus [7]) of the same molecule?
Answer: 4 h

Question: What about the ED50 (Staphylococcus aureus [8]) of the same molecule?
Answer: 16 mg/kg

Question: What about the survival at 40 mg/kg (Staphylococcus aureus [9]) of the same molecule?
Answer: > 90%

Question: What about the survival at 40 mg/kg (Staphylococcus aureus [10]) of the same molecule?
Answer: 70%

Question: And the survival at 40 mg/kg (Staphylococcus aureus [11])?
Answer: 80%

Question: And the survival at 20 mg/kg (Staphylococcus aureus [12])?
Answer: 30%

Question: What does the source list for `C=C[C@]1(C)C[C@@H](OC(=O)CSc2nc(NC(=O)CNC3CCCCC3)c3cc[nH]c3n2)[C@]2(C)[C@H](C)CC[C@]3(CCC(=O)[C@H]32)[C@@H](C)[C@@H]1O`?
Answer: MIC (Staphylococcus aureus [1]): 0.5 µg/mL (≈ 0.751 µM); MIC (Staphylococcus aureus [2]): 1 µg/mL (≈ 1.5 µM); MIC [3]: 0.5 µg/mL (≈ 0.751 µM); MIC [4]: 0.5 µg/mL (≈ 0.751 µM); MIC (Enterococcus faecium): 0.5 µg/mL (≈ 0.751 µM); MIC (Enterococcus faecalis): 64 µg/mL (≈ 96.1 µM); MIC (Escherichia coli): > 64 µg/mL; MIC (Pasteurella multocida): 64 µg/mL (≈ 96.1 µM)

Question: With `C=C[C@]1(C)C[C@@H](OC(=O)CSc2nc(NC(=O)CN3CCNCC3)c3cc[nH]c3n2)[C@]2(C)[C@H](C)CC[C@]3(CCC(=O)[C@H]32)[C@@H](C)[C@@H]1O` as the molecule, how does the MIC (Staphylococcus aureus [1]) read?
Answer: 2 µg/mL (≈ 3.06 µM)

Question: And the MIC (Staphylococcus aureus [2])?
Answer: 4 µg/mL (≈ 6.13 µM)

Question: And the MIC [3]?
Answer: 1 µg/mL (≈ 1.53 µM)

Question: And the MIC [4]?
Answer: 1 µg/mL (≈ 1.53 µM)

Question: What about the MIC (Enterococcus faecium) of the same molecule?
Answer: 1 µg/mL (≈ 1.53 µM)

Question: What about the MIC (Enterococcus faecalis) of the same molecule?
Answer: 64 µg/mL (≈ 98 µM)

Question: And the MIC (Escherichia coli)?
Answer: > 64 µg/mL

Question: What about the MIC (Pasteurella multocida) of the same molecule?
Answer: 32 µg/mL (≈ 49 µM)

Question: With `C=C[C@]1(C)C[C@@H](OC(=O)CSc2nc(NC(=O)CN3CCC(O)CC3)c3cc[nH]c3n2)[C@]2(C)[C@H](C)CC[C@]3(CCC(=O)[C@H]32)[C@@H](C)[C@@H]1O` as the molecule, how does the MIC (Staphylococcus aureus [2]) read?
Answer: 2 µg/mL (≈ 2.99 µM)

Question: And the MIC [3]?
Answer: 1 µg/mL (≈ 1.5 µM)

Question: And the MIC [4]?
Answer: 1 µg/mL (≈ 1.5 µM)

Question: Which MIC (Staphylococcus aureus [1]) does the source give for `C=C[C@]1(C)C[C@@H](OC(=O)CSc2nc(NC(=O)CN3CCN(c4ccccc4)CC3)c3cc[nH]c3n2)[C@]2(C)[C@H](C)CC[C@]3(CCC(=O)[C@H]32)[C@@H](C)[C@@H]1O` here?
Answer: 1 µg/mL (≈ 1.37 µM)

Question: What about the MIC (Staphylococcus aureus [2]) of the same molecule?
Answer: 1 µg/mL (≈ 1.37 µM)

Question: What about the MIC [3] of the same molecule?
Answer: 0.5 µg/mL (≈ 0.686 µM)

Question: And the MIC [4]?
Answer: 1 µg/mL (≈ 1.37 µM)

Question: What about the MIC (Enterococcus faecium) of the same molecule?
Answer: 1 µg/mL (≈ 1.37 µM)

Question: What about the MIC (Enterococcus faecalis) of the same molecule?
Answer: 64 µg/mL (≈ 87.8 µM)

Question: What about the MIC (Escherichia coli) of the same molecule?
Answer: > 64 µg/mL

Question: And the MIC (Pasteurella multocida)?
Answer: 64 µg/mL (≈ 87.8 µM)
